Assay outcomes deposited in PubChem BioAssay by several laboratories.
Compounds with a hit are over-represented: about 0.89% of the library has one in this group of screens.
Arr AP2 block: inhibitors of beta-arrestin/AP2 binding, primary screen, biochemical, GPCR trafficking, flow cytometry; beta-arrestin 1 C-terminal peptide binding to AP2 beta2-adaptin appendage (human); FITC-arrestin peptide / GST-AP2 beads; AP2 beta2 appendage carries R879A mutation; hit rate 0.31% among 340,000; inhibition, % at 10 µM;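 active means inhibition above a set limit, near 3 SD of compounds lacking own fluorescence, cut at about 54% in these data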
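Test system: GST-tagged AP2 beta2-adaptin appendage (R879A) on 4 µm glutathione beads; also added: fluorescein-tagged arrestin peptide at 50 nM final; timing: 12 min plus 1 h, RT; signal: flow cytometry, FL1 (488/535 nm); read-out: percent drop in bead-associated FITC signal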
Xi reactivation: activators of inactive X chromosome reactivation, primary screen, imaging, XiGFP fibroblasts, GFP high-content imaging, set 2; XiGFP mouse fibroblasts, % GFP-positive cells imaging, 3 d; cells co-treated with 5-aza-dC sensitizer; scaled so ellipticine positive control = 100%; activation, % at 7.58 µM; hit rate 0.055% among 360,000; AID 743238, 2013;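 active means mean normalized replicate activation at least 10% and every replicate at or above 10%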
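Schedule: 3 d treatment, 15 min room-temperature fixation; system: 68-5-11 XiGFP fibroblast line; buffer or medium: DMEM plus 5-aza-dC sensitizer; control set: ellipticine 6 µM positive control; compound: one concentration, pinned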
T cell modulator: modulators of CD8 T cell-vesicle binding, primary screen, mouse 2C CD8+ T cells, flow cytometry; response (vesicle binding), % at 7 µM; 2C CD8+ T cell-vesicle binding; hits give low values; hit rate 0.068% among 330,000;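 active means response, share of CD8 T cells binding vesicles, and their 90th percentile fluorescence all below set limits, cut at about 80% in these data, passing the limit was not always enough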;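 further: values below 100% mean blocked vesicle binding to the CD8+ T cells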
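Material: 2C TCR transgenic mouse naive CD8+ T cells, MACS-purified. Also added: QL9-charged Drosophila Ld/ICAM-1/B7-1 vesicles. Timing: binding 1.5 h at 37 °C. Measured by: high-throughput flow cytometry with anti-B7-1 and anti-CD8 staining. Read-out: percent CD8+ FL2 mean versus row control. Controls: Unloaded micro-vesicles (low), QL9 vesicles with 0.7% DMSO (high).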
NTR1 ag: agonists of human NTR1, primary screen, imaging, U2OS cells, beta-arrestin-GFP, high content; hit rate 0.17% among 330,000; AID 493036, 2011; activation, % at 20 µM; NTR1-U2OS beta-arrestin-GFP spot imaging, agonist mode; Neurotensin receptor type 1 (Homo sapiens), P30989;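 active means activation at or above 40% of the spot to cytoplasm intensity ratio, with at least 20 cells analyzed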
Target sequence (P30989 whole entry, looked up): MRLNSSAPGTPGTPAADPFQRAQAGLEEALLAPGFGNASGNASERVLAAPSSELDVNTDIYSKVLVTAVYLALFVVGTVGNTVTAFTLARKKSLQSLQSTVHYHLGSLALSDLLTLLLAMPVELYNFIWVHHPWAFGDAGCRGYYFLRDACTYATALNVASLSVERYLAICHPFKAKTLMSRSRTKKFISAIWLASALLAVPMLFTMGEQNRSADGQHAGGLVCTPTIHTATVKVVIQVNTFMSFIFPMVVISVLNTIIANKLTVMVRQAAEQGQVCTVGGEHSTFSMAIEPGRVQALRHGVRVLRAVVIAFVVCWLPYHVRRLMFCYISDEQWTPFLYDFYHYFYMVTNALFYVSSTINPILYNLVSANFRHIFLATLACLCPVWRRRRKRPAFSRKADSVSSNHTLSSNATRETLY
V-ATPase pHluor: regulators of yeast V-ATPase proton pumping, primary screen, pHLuorin cytosolic pH fluorescence; AID 504577, 2011; S. cerevisiae; hit rate 0.37% among 350,000; response, % at 10 µM; in the data active means response mostly above about 7.3%, no sharp cut-off; inactive means mostly below about 5.4%; further: actives read high
MIN6 prolif-1: inducers of MIN6 beta-cell proliferation, primary screen, ATP luminescence, uHTS; MIN6 cells proliferation, ATPlite luminescence, 48 h; cells starved in 0.2% serum; 100% = growth in 10% serum; proliferation, % at 10 µM; hit rate 0.29% among 330,000;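 active means compounds whose signal lies at least 3.5 SD above the mean of all wells on their plate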
MIN6 prolif-2: inducers of beta-cell proliferation in MIN6, confirmation, MIN6 cells, mouse. shares compounds with MIN6 prolif-1. ATPlite luminescence, 48 h; cells kept in 0.2% serum; scaled between 0.2% and 10% serum. proliferation increase, % at 50 µM. 920 tested, under 10 active. AID 463095, 2010;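 active means proliferation increase above 40% at any of the four tested concentrations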
Numbers stand for hits.

What do the screens show for `CC(C)(C)Nc1nc2nonc2nc1NC(C)(C)C`?
Arr AP2 block: inactive; T cell modulator: 0.0; NTR1 ag: inactive; V-ATPase pHluor: inactive; MIN6 prolif-1: inactive

Results for CC(C)[C@@H]1C(=O)N[C@H](c2ccccc2)CC=CC[C@@H](C)Oc2ccccc2C(=O)N1C (mixture of isomers) ?
Xi reactivation: inactive

How did CC1(C)CC2CC(C)(CN2C(=O)COC(=O)c2cccc([N+](=O)[O-])c2)C1 (centres undefined) do in these assays?
Arr AP2 block: inactive; Xi reactivation: inactive; T cell modulator: inactive; NTR1 ag: inactive; V-ATPase pHluor: inactive; MIN6 prolif-1: 7.4; MIN6 prolif-2: inactive

What do the screens show for `Cc1ccccc1OC(C)C(=O)Nc1ccc(S(=O)(=O)N2CCCC2)cc1` (centres undefined)?
Arr AP2 block: inactive; Xi reactivation: inactive; T cell modulator: inactive; NTR1 ag: inactive; V-ATPase pHluor: inactive; MIN6 prolif-1: inactive

How did COc1ccc(N2CCN(C(=O)COc3ccc(S(=O)(=O)N4CCOCC4)cc3C)CC2)cc1 do in these assays?
Arr AP2 block: inactive; Xi reactivation: inactive; T cell modulator: inactive; NTR1 ag: inactive; V-ATPase pHluor: inactive; MIN6 prolif-1: 0.0; MIN6 prolif-2: inactive

What do the screens show for `Cc1ccccc1-c1cnc2c(c1)C(=O)N([C@@H](C)CO)C[C@H](C)[C@@H](CN(C)C(=O)CC1CC1)O2`?
Xi reactivation: inactive

How did O=C(Nc1cccc(S(=O)(=O)N2CCCC2)c1)c1cc(=O)[nH]c2ccccc12 do in these assays?
Arr AP2 block: inactive; Xi reactivation: inactive; T cell modulator: inactive; NTR1 ag: inactive; V-ATPase pHluor: inactive; MIN6 prolif-1: inactive

What do the screens show for `O=C(OCc1nnc(-c2ccccc2)o1)c1cccc(-n2cnnn2)c1`?
Arr AP2 block: inactive; Xi reactivation: inactive; T cell modulator: inactive; NTR1 ag: inactive; V-ATPase pHluor: inactive; MIN6 prolif-1: 11; MIN6 prolif-2: inactive

What do the screens show for `Cc1noc(C)c1NC(=O)Nc1ccc2c(c1)C(=O)N([C@@H](C)CO)C[C@@H](C)[C@H](CN(C)C(=O)NC(C)C)OCCCC[C@H](C)O2`?
Xi reactivation: inactive

What do the screens show for `CC(C)(C)NS(=O)(=O)c1ccc(NC(=O)Cc2ccccc2[N+](=O)[O-])cc1`?
Arr AP2 block: inactive; Xi reactivation: inactive; T cell modulator: inactive; NTR1 ag: inactive; V-ATPase pHluor: inactive; MIN6 prolif-1: inactive

What do the screens show for `CCCOc1c(Cl)cc(C(=O)NC)cc1OC`?
Arr AP2 block: inactive; Xi reactivation: inactive; T cell modulator: inactive; NTR1 ag: inactive; V-ATPase pHluor: inactive; MIN6 prolif-1: 9.7; MIN6 prolif-2: inactive

How did C[C@H]1CN(C)C(=O)Cc2ccccc2O[C@H]1CN(C)S(C)(=O)=O do in these assays?
Xi reactivation: inactive

What do the screens show for `CSc1sc(C(=O)N2CCCCC2)c(-c2cccs2)c1C#N`?
Arr AP2 block: inactive; Xi reactivation: inactive; T cell modulator: inactive; NTR1 ag: inactive; V-ATPase pHluor: inactive; MIN6 prolif-1: 6.9; MIN6 prolif-2: inactive

What do the screens show for `C[C@@H]1CCCCO[C@@H](CN(C)Cc2ccc(C(=O)Nc3ccccc3N)cc2)[C@@H](C)CN([C@H](C)CO)C(=O)c2cc(NC(=O)C3CCCCC3)ccc2O1`?
Xi reactivation: inactive

How did COc1cc(NC(=O)c2ccccc2)c(OC)cc1Cl do in these assays?
Arr AP2 block: inactive; T cell modulator: inactive; NTR1 ag: inactive; V-ATPase pHluor: inactive; MIN6 prolif-1: inactive

How did COC1=CC(=O)OC12CCCCC2 do in these assays?
Arr AP2 block: inactive; T cell modulator: inactive; NTR1 ag: inactive; V-ATPase pHluor: inactive; MIN6 prolif-1: 8.2; MIN6 prolif-2: inactive

Results for CCc1nc(SCC(=O)N2CCCc3ccccc32)c2oc3ccccc3c2n1 ?
Arr AP2 block: inactive; T cell modulator: inactive; NTR1 ag: inactive; V-ATPase pHluor: inactive; MIN6 prolif-1: 15; MIN6 prolif-2: inactive

What do the screens show for `O=C(NNC(=O)C1CCCO1)c1ccc(Cl)cc1` (centres undefined)?
Arr AP2 block: inactive; T cell modulator: inactive; NTR1 ag: inactive; V-ATPase pHluor: inactive; MIN6 prolif-1: 8.5; MIN6 prolif-2: inactive

Results for C[C@@H]1CN([C@@H](C)CO)C(=O)c2cc(C#CC3CCCCC3)cnc2O[C@@H]1CN(C)Cc1cccnc1 ?
Xi reactivation: inactive

How did CN(C)C(=O)C[C@@H]1C=C[C@@H](NC(=O)C2CCOCC2)[C@H](CO)O1 do in these assays?
Xi reactivation: inactive

How did CCCNC(=O)Nc1ccc2c(c1)C(=O)N(C)C[C@H](OC)[C@@H](C)CN(Cc1ccccc1)[C@H](C)CO2 do in these assays?
Xi reactivation: inactive

How did COc1ccccc1NC(=O)CC(=O)Nc1ccccc1OC do in these assays?
Arr AP2 block: inactive; Xi reactivation: inactive; T cell modulator: inactive; NTR1 ag: inactive; V-ATPase pHluor: inactive; MIN6 prolif-1: inactive

What do the screens show for `C[C@H](CO)N1C[C@H](C)[C@@H](CN(C)Cc2ccc(C(=O)O)cc2)OCCCC[C@H](C)Oc2ccc(NC(=O)C3CCCCC3)cc2C1=O`?
Xi reactivation: inactive

How did CCOc1nc(Nc2ccccc2F)nc(OCC)n1 do in these assays?
Arr AP2 block: inactive; Xi reactivation: inactive; T cell modulator: inactive; NTR1 ag: inactive; V-ATPase pHluor: inactive; MIN6 prolif-1: 5.0; MIN6 prolif-2: inactive

What do the screens show for `CCc1nc(CN2CCN(Cc3ccc(F)c(F)c3)C(CCO)C2)c(C)[nH]1` (centres undefined)?
Arr AP2 block: inactive; Xi reactivation: inactive; T cell modulator: inactive; NTR1 ag: inactive; V-ATPase pHluor: inactive; MIN6 prolif-1: 8.6; MIN6 prolif-2: inactive

How did CS(=O)(=O)N1CCCC(C(=O)NCCN2CCC(Cc3ccccc3)CC2)C1 (centres undefined) do in these assays?
Arr AP2 block: inactive; T cell modulator: inactive; NTR1 ag: inactive; V-ATPase pHluor: inactive; MIN6 prolif-1: 5.4; MIN6 prolif-2: inactive

How did CCOC(=O)c1c(C)nc2sc3c(c2c1-c1ccc(OC)cc1)NC(c1ccccc1)NC3=O (centres undefined) do in these assays?
Arr AP2 block: inactive; T cell modulator: inactive; NTR1 ag: inactive; V-ATPase pHluor: inactive; MIN6 prolif-1: 9.2; MIN6 prolif-2: inactive

Results for Cc1c(C(=O)NNC(=O)c2cccnc2)cccc1[N+](=O)[O-] ?
Arr AP2 block: inactive; Xi reactivation: inactive; T cell modulator: 0.0; NTR1 ag: inactive; V-ATPase pHluor: inactive; MIN6 prolif-1: inactive
